Among the data in ChEMBL document CHEMBL5653631, “A Potent and Selective ULK1 Inhibitor Suppresses Autophagy and Sensitizes Cancer Cells to Nutrient Stress” (iScience, 2018) are inhibition and fold change (FC) values, retold here.

Assay [1] deals with T1, Serine/threonine-protein kinase A-Raf (Homo sapiens) (UniProt P10398).
T1 sequence (whole entry): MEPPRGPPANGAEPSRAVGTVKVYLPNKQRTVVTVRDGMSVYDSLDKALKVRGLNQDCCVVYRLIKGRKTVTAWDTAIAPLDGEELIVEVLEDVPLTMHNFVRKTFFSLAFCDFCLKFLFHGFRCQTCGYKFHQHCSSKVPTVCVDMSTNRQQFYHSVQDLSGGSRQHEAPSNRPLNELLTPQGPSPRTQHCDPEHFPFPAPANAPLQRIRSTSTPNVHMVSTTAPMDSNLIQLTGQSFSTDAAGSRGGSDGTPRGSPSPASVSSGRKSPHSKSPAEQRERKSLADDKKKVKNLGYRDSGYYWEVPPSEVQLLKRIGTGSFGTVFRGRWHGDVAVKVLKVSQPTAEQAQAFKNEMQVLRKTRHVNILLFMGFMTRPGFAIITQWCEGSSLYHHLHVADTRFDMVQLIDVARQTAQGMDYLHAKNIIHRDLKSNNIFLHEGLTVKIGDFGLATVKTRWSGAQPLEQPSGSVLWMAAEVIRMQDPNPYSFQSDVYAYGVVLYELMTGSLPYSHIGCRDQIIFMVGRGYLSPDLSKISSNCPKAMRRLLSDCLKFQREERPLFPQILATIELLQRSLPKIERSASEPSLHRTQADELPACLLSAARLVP
The assay is described as follows: Inhibition of human recombinant ARAF at 40 nM in presence of ATP by radiometric assay relative to control. Put shortly:
(§1)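 Panel of 327 recombinant human kinases, each assayed in vitro by radiometric activity assay in duplicate at a single inhibitor concentration per compound, chosen with reference to its ULK1 inhibition. Activity remaining was expressed as percent of vehicle control, and percent inhibition was calculated as 100 minus percent activity remaining.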

Assay [2] addresses T2, G protein-coupled receptor kinase 3 (Homo sapiens) (UniProt P35626).
T2 sequence (whole entry): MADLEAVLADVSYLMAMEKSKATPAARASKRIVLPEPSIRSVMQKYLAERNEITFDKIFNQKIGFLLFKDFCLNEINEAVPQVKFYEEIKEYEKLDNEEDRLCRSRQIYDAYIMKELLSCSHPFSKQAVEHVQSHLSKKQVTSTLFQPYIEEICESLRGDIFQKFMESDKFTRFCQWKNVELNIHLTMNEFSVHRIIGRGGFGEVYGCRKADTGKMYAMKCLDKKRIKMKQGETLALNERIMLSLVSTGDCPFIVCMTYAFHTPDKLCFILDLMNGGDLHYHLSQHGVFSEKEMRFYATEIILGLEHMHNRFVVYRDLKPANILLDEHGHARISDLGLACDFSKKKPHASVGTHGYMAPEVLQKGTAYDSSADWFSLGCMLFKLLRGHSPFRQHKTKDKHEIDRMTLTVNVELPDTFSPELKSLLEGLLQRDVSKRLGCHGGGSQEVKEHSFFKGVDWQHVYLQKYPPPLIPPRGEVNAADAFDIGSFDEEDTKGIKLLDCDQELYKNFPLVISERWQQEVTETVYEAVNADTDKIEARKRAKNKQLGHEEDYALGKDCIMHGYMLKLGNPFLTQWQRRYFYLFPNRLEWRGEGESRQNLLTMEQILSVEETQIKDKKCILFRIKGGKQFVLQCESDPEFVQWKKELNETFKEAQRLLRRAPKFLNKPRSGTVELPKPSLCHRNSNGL
The assay is described as follows: Inhibition of human recombinant BARK2 at 40 nM related to control ULK1. Put shortly:
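Radiometric activity assays in a panel of 327 human recombinant kinases, each run in duplicate at one inhibitor concentration. Activity remaining is expressed as percent of vehicle control, and percent inhibition is calculated as 100% minus percent activity remaining.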

Assay [3] addresses Serine/threonine-protein kinase Chk2 (Homo sapiens) (UniProt O96017). The assay is described as follows: Inhibition of human recombinant CHK2 at 500 nM in presence of ATP by radiometric assay relative to control.
The target in assay [4] is Serine/threonine-protein kinase WNK2 (Homo sapiens) (UniProt Q9Y3S1). The assay is described as follows: Inhibition of human recombinant Wnk2 at 500 nM in presence of ATP by radiometric assay relative to control.
For assay [5], the target named is G protein-coupled receptor kinase 6 (Homo sapiens) (UniProt P43250). The assay is described as follows: Inhibition of human recombinant GPRK6 at 500 nM in presence of ATP by radiometric assay relative to control.
Assay [6] deals with T3, Aurora kinase A (Homo sapiens) (UniProt O14965).
T3 sequence (whole entry): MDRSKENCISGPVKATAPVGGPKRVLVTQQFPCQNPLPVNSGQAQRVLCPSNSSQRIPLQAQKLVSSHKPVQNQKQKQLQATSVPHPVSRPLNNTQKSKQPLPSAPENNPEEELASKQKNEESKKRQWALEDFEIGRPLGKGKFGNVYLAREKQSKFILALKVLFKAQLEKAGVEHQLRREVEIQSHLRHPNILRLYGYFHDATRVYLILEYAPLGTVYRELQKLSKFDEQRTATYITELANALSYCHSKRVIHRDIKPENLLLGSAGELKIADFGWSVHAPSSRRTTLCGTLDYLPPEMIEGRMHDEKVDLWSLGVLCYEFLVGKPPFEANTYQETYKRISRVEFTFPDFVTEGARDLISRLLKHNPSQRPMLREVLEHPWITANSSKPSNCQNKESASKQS
The assay is described as follows: Inhibition of human recombinant AurA at 500 nM in presence of ATP by radiometric assay relative to control. An outline of the steps:
as §1

Assay [7] addresses Homeodomain-interacting protein kinase 2 (Homo sapiens) (UniProt Q9H2X6). The assay is described as follows: Inhibition of human recombinant HIPK2 at 500 nM related to control ULK1.
The target in assay [8] is T4, Activin receptor type-1 (Homo sapiens) (UniProt Q04771).
T4 sequence (whole entry): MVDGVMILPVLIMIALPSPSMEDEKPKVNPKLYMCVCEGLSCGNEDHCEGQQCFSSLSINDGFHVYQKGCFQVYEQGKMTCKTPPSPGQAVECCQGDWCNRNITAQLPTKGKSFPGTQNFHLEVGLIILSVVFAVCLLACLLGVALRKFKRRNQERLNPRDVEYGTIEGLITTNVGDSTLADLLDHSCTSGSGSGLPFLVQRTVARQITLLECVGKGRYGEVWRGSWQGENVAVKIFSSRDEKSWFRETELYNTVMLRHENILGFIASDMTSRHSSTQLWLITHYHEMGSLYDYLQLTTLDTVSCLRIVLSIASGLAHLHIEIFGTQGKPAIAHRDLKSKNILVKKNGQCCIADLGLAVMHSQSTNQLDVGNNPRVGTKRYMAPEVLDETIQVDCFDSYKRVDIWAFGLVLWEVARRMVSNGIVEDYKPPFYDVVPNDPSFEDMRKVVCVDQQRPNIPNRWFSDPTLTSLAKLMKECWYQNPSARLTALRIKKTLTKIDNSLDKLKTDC
The assay is described as follows: Inhibition of human recombinant ALK2 at 500 nM in presence of ATP by radiometric assay relative to control. An outline of the steps: as §1

Assay [9] deals with Cyclin-dependent kinase 5 (Homo sapiens) (UniProt Q00535). The assay is described as follows: Inhibition of human recombinant CDK5 at 15 nM related to control ULK1.
Chain of Cyclin-dependent kinase 5 (Homo sapiens) (Q00535 whole entry, looked up): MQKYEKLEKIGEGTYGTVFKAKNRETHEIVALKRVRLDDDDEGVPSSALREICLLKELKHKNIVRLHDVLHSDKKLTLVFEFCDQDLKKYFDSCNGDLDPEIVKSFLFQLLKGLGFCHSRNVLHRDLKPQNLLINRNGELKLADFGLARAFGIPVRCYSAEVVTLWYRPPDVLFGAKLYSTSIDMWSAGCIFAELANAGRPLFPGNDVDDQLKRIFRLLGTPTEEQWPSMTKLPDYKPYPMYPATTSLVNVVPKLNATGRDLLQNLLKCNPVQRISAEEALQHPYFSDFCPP

Chain of Serine/threonine-protein kinase WNK2 (Homo sapiens) (Q9Y3S1 whole entry): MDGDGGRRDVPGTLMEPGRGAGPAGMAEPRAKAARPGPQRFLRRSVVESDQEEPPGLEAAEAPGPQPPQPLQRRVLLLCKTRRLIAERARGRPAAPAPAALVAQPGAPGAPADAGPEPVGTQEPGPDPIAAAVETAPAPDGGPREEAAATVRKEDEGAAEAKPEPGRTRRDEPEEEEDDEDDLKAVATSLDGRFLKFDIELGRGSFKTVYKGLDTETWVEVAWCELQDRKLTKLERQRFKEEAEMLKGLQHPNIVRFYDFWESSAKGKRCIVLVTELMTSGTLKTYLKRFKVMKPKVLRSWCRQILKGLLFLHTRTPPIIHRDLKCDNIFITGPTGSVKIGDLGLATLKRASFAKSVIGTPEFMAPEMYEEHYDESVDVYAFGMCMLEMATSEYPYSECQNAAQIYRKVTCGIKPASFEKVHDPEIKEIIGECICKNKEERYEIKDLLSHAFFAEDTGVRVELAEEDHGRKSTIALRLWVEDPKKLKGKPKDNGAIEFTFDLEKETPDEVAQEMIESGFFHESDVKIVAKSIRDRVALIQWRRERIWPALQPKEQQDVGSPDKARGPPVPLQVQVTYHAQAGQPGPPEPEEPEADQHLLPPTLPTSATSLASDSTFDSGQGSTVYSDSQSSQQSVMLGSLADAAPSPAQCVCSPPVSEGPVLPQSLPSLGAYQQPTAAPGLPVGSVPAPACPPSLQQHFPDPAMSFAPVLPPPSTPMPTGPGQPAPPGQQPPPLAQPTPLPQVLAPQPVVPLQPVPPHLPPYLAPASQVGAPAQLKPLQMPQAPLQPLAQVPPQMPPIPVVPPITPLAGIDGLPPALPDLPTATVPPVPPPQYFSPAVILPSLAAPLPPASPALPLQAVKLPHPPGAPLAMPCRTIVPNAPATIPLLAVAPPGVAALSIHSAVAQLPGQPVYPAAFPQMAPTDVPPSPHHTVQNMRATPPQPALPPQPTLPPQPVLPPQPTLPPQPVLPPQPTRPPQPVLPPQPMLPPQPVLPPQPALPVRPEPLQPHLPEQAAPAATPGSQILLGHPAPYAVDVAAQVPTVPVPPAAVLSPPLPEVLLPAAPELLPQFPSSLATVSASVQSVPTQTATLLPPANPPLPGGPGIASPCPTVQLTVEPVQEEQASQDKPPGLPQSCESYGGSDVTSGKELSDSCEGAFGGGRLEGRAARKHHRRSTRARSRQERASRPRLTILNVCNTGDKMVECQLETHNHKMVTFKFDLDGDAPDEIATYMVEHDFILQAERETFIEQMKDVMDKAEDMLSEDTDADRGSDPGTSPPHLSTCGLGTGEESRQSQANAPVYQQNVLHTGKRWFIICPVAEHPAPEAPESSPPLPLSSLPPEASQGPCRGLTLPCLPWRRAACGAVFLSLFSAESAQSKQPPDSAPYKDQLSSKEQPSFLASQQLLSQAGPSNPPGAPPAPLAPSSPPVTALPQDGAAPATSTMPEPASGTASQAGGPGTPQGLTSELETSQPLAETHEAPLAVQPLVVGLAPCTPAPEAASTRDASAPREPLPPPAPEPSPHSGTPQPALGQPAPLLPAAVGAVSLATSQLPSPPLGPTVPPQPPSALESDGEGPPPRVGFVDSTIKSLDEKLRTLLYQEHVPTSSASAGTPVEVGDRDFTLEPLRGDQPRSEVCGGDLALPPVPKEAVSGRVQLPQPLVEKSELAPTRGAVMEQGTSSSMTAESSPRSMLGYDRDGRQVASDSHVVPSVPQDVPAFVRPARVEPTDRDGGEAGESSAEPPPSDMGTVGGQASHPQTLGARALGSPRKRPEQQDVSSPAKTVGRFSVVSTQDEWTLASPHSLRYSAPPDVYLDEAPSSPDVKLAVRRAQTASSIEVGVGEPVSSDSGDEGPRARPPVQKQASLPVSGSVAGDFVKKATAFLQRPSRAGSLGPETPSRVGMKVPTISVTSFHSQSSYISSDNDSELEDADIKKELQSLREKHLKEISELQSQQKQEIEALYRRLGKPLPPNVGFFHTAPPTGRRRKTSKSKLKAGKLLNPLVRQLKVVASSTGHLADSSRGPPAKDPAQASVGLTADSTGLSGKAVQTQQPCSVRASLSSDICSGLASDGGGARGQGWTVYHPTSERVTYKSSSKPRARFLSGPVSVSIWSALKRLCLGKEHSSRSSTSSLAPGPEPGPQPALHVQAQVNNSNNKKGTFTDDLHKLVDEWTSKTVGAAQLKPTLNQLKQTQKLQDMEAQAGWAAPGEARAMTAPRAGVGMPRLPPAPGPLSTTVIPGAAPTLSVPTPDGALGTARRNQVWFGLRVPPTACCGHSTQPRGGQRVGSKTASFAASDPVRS
Chain of G protein-coupled receptor kinase 6 (Homo sapiens) (P43250 whole entry, looked up): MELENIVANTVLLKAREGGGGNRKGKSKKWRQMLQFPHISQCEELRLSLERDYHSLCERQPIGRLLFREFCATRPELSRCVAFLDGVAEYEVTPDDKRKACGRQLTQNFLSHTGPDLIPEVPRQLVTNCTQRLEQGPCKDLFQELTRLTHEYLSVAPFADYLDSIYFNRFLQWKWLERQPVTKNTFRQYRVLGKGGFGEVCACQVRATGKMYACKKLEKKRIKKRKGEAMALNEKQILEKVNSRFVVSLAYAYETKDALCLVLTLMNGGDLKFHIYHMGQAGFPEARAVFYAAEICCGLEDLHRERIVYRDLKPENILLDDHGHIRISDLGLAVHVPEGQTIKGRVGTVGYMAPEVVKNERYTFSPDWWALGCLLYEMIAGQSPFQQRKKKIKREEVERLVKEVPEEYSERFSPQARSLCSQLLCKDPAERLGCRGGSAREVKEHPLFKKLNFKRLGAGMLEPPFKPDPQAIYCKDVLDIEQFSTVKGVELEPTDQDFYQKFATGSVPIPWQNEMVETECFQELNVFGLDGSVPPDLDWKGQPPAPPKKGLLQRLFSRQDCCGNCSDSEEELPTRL
Chain of Homeodomain-interacting protein kinase 2 (Homo sapiens) (Q9H2X6 whole entry, looked up): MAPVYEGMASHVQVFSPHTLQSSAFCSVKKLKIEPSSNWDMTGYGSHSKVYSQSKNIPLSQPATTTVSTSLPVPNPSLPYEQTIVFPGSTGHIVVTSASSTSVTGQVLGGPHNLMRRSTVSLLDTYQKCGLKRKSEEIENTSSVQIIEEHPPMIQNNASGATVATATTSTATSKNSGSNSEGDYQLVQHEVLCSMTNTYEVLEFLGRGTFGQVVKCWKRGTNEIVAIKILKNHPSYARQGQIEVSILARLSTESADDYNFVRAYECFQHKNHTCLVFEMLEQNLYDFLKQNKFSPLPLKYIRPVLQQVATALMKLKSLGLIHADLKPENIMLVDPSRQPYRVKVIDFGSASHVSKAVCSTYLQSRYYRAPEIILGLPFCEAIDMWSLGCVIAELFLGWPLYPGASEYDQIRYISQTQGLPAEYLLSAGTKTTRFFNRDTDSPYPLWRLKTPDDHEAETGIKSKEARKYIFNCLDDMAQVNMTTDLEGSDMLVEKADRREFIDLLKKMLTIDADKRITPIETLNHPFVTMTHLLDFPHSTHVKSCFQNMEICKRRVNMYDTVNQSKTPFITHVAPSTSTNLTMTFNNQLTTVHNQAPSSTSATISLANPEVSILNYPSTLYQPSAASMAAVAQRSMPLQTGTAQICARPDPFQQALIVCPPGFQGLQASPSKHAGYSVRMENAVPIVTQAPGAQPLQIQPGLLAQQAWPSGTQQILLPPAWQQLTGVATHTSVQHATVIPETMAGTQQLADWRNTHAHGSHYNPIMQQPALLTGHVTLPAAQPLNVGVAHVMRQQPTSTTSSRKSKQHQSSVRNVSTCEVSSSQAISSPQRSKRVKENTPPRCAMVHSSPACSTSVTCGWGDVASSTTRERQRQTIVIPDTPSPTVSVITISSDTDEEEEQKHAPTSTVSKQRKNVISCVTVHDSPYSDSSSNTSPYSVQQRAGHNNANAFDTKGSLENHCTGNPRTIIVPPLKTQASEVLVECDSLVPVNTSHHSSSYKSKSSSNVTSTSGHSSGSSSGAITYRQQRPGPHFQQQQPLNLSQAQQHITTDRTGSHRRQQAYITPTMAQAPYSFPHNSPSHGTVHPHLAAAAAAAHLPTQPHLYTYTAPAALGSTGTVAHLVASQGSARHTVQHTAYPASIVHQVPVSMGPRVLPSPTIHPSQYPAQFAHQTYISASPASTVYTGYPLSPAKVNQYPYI
Chain of Serine/threonine-protein kinase Chk2 (Homo sapiens) (O96017 whole entry): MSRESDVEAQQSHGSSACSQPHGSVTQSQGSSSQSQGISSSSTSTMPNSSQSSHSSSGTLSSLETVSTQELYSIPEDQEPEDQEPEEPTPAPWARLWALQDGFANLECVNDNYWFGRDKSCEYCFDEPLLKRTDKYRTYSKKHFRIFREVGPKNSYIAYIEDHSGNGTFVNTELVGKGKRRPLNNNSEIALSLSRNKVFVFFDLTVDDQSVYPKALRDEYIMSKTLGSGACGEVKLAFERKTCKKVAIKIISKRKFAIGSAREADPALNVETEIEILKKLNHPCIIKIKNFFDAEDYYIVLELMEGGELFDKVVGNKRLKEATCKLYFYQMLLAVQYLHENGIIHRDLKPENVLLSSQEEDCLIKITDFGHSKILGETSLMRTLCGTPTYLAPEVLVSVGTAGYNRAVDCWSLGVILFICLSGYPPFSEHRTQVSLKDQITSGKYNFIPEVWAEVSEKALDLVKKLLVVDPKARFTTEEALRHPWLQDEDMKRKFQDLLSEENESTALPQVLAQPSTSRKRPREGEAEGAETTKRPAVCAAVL

Regarding `O=C(N[C@@H](C1CC1)C(F)(F)F)c1cc(-c2cnn3cc(-c4ccc(F)cc4)cnc23)cs1`, in assay [1], the inhibition came to 0%. In assay [2], the fold change (FC) was 0.1.

`CNC(=O)c1ccccc1Oc1nc(Nc2cc(OC)c(OC)c(OC)c2)ncc1Br`: the inhibition in [3] was 0%; in assay [4], 1%; in assay [5], 12%; in assay [6], 80%; in assay [8] it was 46%. The fold change (FC) in assay [7] came out at 0.

As to `CC(C)[C@H](NC(=O)c1cc(-c2cnn3cc(-c4ccc(OCCN5CCCCC5)cc4)cnc23)cs1)C(F)(F)F`, the fold change (FC) in assay [9] was 0.26.

As a reminder, the inhibition is the change of the read-out against control, counted positive when it falls.
